A short description of data set [1]: Cytotoxicity against human T cells assessed as cell viability at IC50 after 24 hrs by MTT assay. Type of data set: cell-based. Conditions: read-out: Activity. In outline: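 Peripheral blood mononuclear cells from healthy volunteers (Histopaque-1077), (2-3) × 10⁶ cells/mL in RPMI-1640 with 10% heat-inactivated FBS, 2 mM glutamine, gentamicin, exposed 24 h to compound; MTT (1 mg/mL) 4 h, formazan dissolved in SDS/DMF pH 4.7 overnight at 37 °C, OD 550 nm. Viability as % of unexposed cells; below 70% counted as toxic.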

Another data set relates to TK-10. Description: Cytotoxicity against human TK10 cells by SRB assay. The class given is functional. The essentials:
(§1)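 Lines from NCI, kept adherent in RPMI-1640 with 5% heat-inactivated FBS, 2 mM glutamine, 50 µg/mL gentamicin, 37 °C, 5% CO2; plated at densities ensuring exponential growth. Growth measured by NCI screening protocol with sulforhodamine B staining; GI50 per NCI method, means ± SEM from 3-6 independent experiments in duplicate. Compounds from DMSO stocks.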

A further data set has as its system NCI-H460. Put plainly: Cytotoxicity against human NCI-H460 cells by SRB assay. The class given is functional. In outline: as §1
Another data set relates to SF-268. Description: Cytotoxicity against human SF268 cells by SRB assay. Type of data set: functional. In outline: as §1
For a further data set, the system named is MCF7. Put plainly: Cytotoxicity against human MCF7 cells by SRB assay. Type of data set: functional. In outline: as §1
Another data set relates to UACC-62. Description: Cytotoxicity against human UACC62 cells by SRB assay. Type of data set: functional. The essentials: as §1
Data set [2] deals with T-cell. Description: (§2) Inhibition of PHA-induced human T cell proliferation after 24 hrs by MTT assay. Type of data set: functional, cell-based. In outline:
(§3)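 Human peripheral blood mononuclear cells (Histopaque-1077 isolation) stimulated with PHA 10 µg/mL as T-mitogen, in RPMI-1640 with 10% heat-inactivated FBS, 2 mM glutamine; compounds from DMSO stocks; colorimetric MTT read-out; cyclosporin A positive control. IC50 as means ± SEM from 3-6 independent experiments in duplicate.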

Data set [3] can be described thus: as §2. Type of data set: functional, cell-based. In outline:
as §3

The subject of data set [4] is T-cell. Description: Inhibition of PHA-induced human T cell proliferation at 100 uM after 24 hrs by MTT assay. Type of data set: functional, cell-based.

Active and inactive are the calls of the source. The rule behind the calls is not given here.

Consider `C[C@H]1[C@@H](O)[C@H](O)C[C@@H]2[C@]1(C)CC[C@H]1[C@@]2(C)CC[C@@]2(C)[C@@H]3CC(C)(C)CC[C@]3(C)CC[C@]12C` [PACHYSANDIOL A], for which, in [1], the viability at 24 h worked out at 113%. Besides, the concentration for 50% growth inhibition (GI50) in the data set on TK-10 turned out to be 95.7 µM; in the data set with NCI-H460, 79.4 µM; in the data set on SF-268, 15.5 µM; with MCF7 it was 66.4 µM; in the data set with UACC-62, 83.3 µM. Further, in the data set with T-cell [2], the Activity result was “Dose-dependent effect”. The molecule further registered an IC50 in data set [3] of 79.1 µM.

Consider `CC1=C(O)C(=O)C[C@H]2[C@]3(C)CC[C@@]4(C)[C@@H]5CC(C)(C)CC[C@]5(C)CC[C@]4(C)[C@H]3CC[C@]12C`, for which the outcome in the data set with T-cell [4] was inactive. Moreover, the GI50 in the data set with TK-10, in the data set on NCI-H460, in the data set with SF-268, in the data set on MCF7 and in the data set with UACC-62 was more than 100 µM in each case.

Take `C[C@H]1C(=O)[C@H](O)C[C@@H]2[C@]1(C)CC[C@H]1[C@@]2(C)CC[C@@]2(C)[C@@H]3CC(C)(C)CC[C@]3(C)CC[C@]12C`: the viability at 24 h in data set [1] was found to be 92.7%. The 50% growth inhibitory concentration (GI50) was determined as 90.5 µM in the data set with TK-10; 67.8 µM in the data set on NCI-H460; 95.8 µM in the data set on SF-268; 59.5 µM in the data set on MCF7; 86 µM in the data set with UACC-62. The Activity entry with T-cell [2] is “Dose-dependent effect”. Besides, the half-inhibitory concentration (IC50) in data set [3] is 82.3 µM.

With `C[C@@H](C(=O)O)[C@@]1(C)CC[C@H]2[C@@](C)(CC[C@@]3(C)[C@@H]4CC(C)(C)CC[C@]4(C)CC[C@]23C)[C@@H]1CC=O`, the viability at 24 h in [1] is 89%. Moreover, the GI50 in the data set with TK-10 was 10.1 µM; with NCI-H460, 5.4 µM; with SF-268 it was 17.2 µM; in the data set with MCF7, 7 µM; with UACC-62 it was 9.9 µM. In addition, in the data set with T-cell [2], the Activity result is “Dose-dependent effect”. Half-maximal inhibition in data set [3] (IC50) required 10.7 µM.

As to `COC(=O)[C@H](C)[C@@]1(C)CC[C@H]2[C@@](C)(CC[C@@]3(C)[C@@H]4CC(C)(C)CC[C@]4(C)CC[C@]23C)[C@@H]1CC=O`, the outcome with T-cell [4] was inactive. In addition, the 50% growth inhibitory concentration (GI50) in the data set with TK-10, in the data set on NCI-H460, with SF-268, in the data set on MCF7 and in the data set with UACC-62 was more than 100 µM each time.

On to `C[C@H]1C(=O)CC[C@@H]2[C@]1(C)CC[C@H]1[C@@]2(C)CC[C@@]2(C)[C@@H]3CC(C)(C)CC[C@]3(C)CC[C@]12C` [FRIEDELINE], for which the outcome in the data set with T-cell [4] was inactive. The 50% growth inhibitory concentration (GI50) in the data set with TK-10, in the data set on NCI-H460, in the data set on SF-268, in the data set on MCF7 and in the data set on UACC-62 was more than 100 µM in each case.

With `COc1cccc2c1C(=O)c1c(O)c3c(c(O)c1C2=O)C[C@@](O)(C(=O)CO)C[C@@H]3O[C@H]1C[C@H](N)[C@H](O)[C@H](C)O1` [DOXORUBICIN], the GI50 in the data set with TK-10 was 0.57 µM; in the data set on NCI-H460 it was 0.0081 µM; with SF-268, 0.093 µM; with MCF7, 0.055 µM; with UACC-62, 0.094 µM.

In the case of `C[C@H]1[C@H](O)C(=O)C[C@@H]2[C@]1(C)CC[C@H]1[C@@]2(C)CC[C@@]2(C)[C@@H]3CC(C)(C)CC[C@]3(C)CC[C@]12C`, the result in the data set with T-cell [4] was inactive. Also, the GI50 with TK-10, with NCI-H460, in the data set on SF-268, with MCF7 and in the data set with UACC-62 was more than 100 µM each time.

Regarding `CC(=O)O[C@@H]1CC[C@@H]2[C@](C)(CC[C@H]3[C@@]2(C)CC[C@@]2(C)[C@@H]4CC(C)(C)CC[C@]4(C)CC[C@]32C)[C@H]1C`, in the data set with T-cell [4], the outcome was inactive.

`C[C@H]1[C@H](O)CC[C@@H]2[C@]1(C)CC[C@H]1[C@@]2(C)CC[C@@]2(C)[C@@H]3CC(C)(C)CC[C@]3(C)CC[C@]12C`: the outcome in the data set with T-cell [4] was inactive. Further, the 50% growth inhibitory concentration (GI50) in the data set with TK-10, in the data set with NCI-H460, with SF-268, in the data set with MCF7 and with UACC-62 was more than 100 µM throughout.

For `C[C@H]1[C@@H](O)CC[C@@H]2[C@]1(C)CC[C@H]1[C@@]2(C)CC[C@@]2(C)[C@@H]3CC(C)(C)CC[C@]3(C)CC[C@]12C` [EPIFRIEDELINOL], the outcome with T-cell [4] was inactive. Further, the GI50 in the data set with TK-10, with NCI-H460, in the data set on SF-268, with MCF7 and in the data set on UACC-62 was more than 100 µM in each case.

In the case of `C[C@H]1C(=O)C=C[C@@H]2[C@]1(C)CC[C@H]1[C@@]2(C)CC[C@@]2(C)[C@@H]3CC(C)(C)CC[C@]3(C)CC[C@]12C`, the result in the data set with T-cell [4] was inactive. In addition, the GI50 with TK-10, in the data set with NCI-H460, in the data set with SF-268, with MCF7 and in the data set with UACC-62 was more than 100 µM each time.

(Values after ChEMBL document CHEMBL1156353, “Synthetic secofriedelane and friedelane derivatives as inhibitors of human lymphocyte proliferation and growth of human cancer cell lines in vitro” (J Nat Prod, 2001).)
